# Activity calls are given as the source filed them. The rule behind the calls is not given here.
# Columns and labels:
# enterovirus D68 [1] = assay: Antiviral activity against Enterovirus-D68 fermon infected in human RD cells assessed as reduction in virus induced cytopathic effect by measuring ATP level incubated for 72 hrs by cell titer-glo luminescent cell viability assay; type: functional, organism-based; settings: Enterovirus D
# How it was run: (§1)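 RD cells seeded at 1.5 × 10^4/well and grown 24 h, then given 100 TCID50 virus plus compound in 3-fold dilutions (0.01–200 μM). DMSO control. Incubated 37 °C for 72 h; ATP read by CellTiter-Glo luminescence and normalized to uninfected and infected controls. EC50 is the concentration giving 50% CPE reduction. Strains: STL-2014-12, US/KY/14-18953, US/MO/14-18947, Fermon.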
# enterovirus D68 [2] = assay: Antiviral activity against Enterovirus D68 infected in human RD cells assessed as reduction in thermal inactivation of virus at 55 degreeC at 12.5 uM incubated for 72 hrs by TCID50 assay; type: functional, organism-based
# How it was run: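 Compound at 12.5 μM or DMSO was incubated with EV-D68 (2 × 10^6 PFU/ml) at 33 °C for 30 min. The mixture was heated for 2 min at temperatures between 37 and 59 °C, then cooled to 4 °C. Residual titre was measured by TCID50 on RD cells: 10-fold virus dilutions, CPE scored after 72 h, Reed–Muench calculation.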
# enterovirus D68 [3] = assay: Antiviral activity against Enterovirus-D68 STL-2014-12 infected in human RD cells assessed as reduction in virus induced cytopathic effect by measuring ATP level incubated for 72 hrs by cell titer-glo luminescent cell viability assay; type: functional, organism-based; how it was run: as §1
# [4] = Selectivity index, ratio of CC50 for human RD cells to EC50 for Enterovirus-D68 US/KY/14-18953 infected in human RD cells; type: toxicity, cell-based; settings: read-out: Ratio CC50/EC50
# How it was run: (§2)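 EC50 came from a CPE reduction assay. RD cells (1.5 × 10^4 per well, grown 24 h) were infected with 100 TCID50 of the named strain and given 3-fold dilutions from 0.01 to 200 μM. After 72 h at 37 °C, ATP was read by CellTiter-Glo and normalized to infected and uninfected controls. CC50 came from uninfected cells under the same dilutions, 72 h and ATP readout. SI = CC50/EC50.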
# [5] = Selectivity index, ratio of CC50 for human RD cells to EC50 for Enterovirus-D68 US/MO/14-18947 infected in human RD cells; type: toxicity, cell-based; settings: read-out: Ratio CC50/EC50; how it was run: as §2
# enterovirus D68 [6] = assay: Antiviral activity against Enterovirus-D68 infected in human HeLa cells assessed as reduction in virus induced cytopathic effect incubated for […] by plaque reduction assay; type: functional, organism-based; settings: Enterovirus D
# [7] = Selectivity index, ratio of CC50 for human RD cells to EC50 for Enterovirus-D68 fermon infected in human RD cells; type: toxicity, cell-based; settings: read-out: Ratio CC50/EC50; how it was run: as §2
# [8] = Selectivity index, ratio of CC50 for human RD cells to EC50 for Enterovirus-D68 STL-2014-12 infected in human RD cells to; type: toxicity, cell-based; how it was run: as §2
# enterovirus D68 [9] = assay: Antiviral activity against Enterovirus-D68 US/MO/14-18947 infected in human RD cells assessed as reduction in virus induced cytopathic effect by measuring ATP level incubated for 72 hrs by cell titer-glo luminescent cell viability assay; type: functional, organism-based; settings: Enterovirus D, US/MO/14-18947, RD; how it was run: as §1
# RD = assay: Cytotoxicity against human RD cells assessed as inhibition of cell viability by measuring ATP level incubated for 72 hrs by cell titer-glo luminescent cell viability assay; type: functional
# How it was run: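 Uninfected RD cells seeded at 1.5 × 10^4/well and grown 24 h, then exposed to compound in 3-fold dilutions (0.01–200 μM), with DMSO as cell control. ATP read by CellTiter-Glo luminescence after 72 h; CC50 is the 50% cytotoxic concentration.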
# enterovirus D68 [10] = assay: Antiviral activity against Enterovirus-D68 US/KY/14-18953 infected in human RD cells assessed as reduction in virus induced cytopathic effect by measuring ATP level incubated for 72 hrs by cell titer-glo luminescent cell viability assay; type: functional, organism-based; settings: Enterovirus D, US/KY/14-18953, RD; how it was run: as §1
# enterovirus D68 [11] = assay: Antiviral activity against Enterovirus D68 infected in human RD cells assessed as inhibition of VP1 expression level incubated for 1.5 hrs by Western blot analysis; type: functional, organism-based; settings: dose 0.1-10 µM, DDE = dose-dependent effect
# How it was run: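 RD cells (8.0 × 10^4 per well) were grown for 24 h, then infected with EV-D68 at MOI 0.01 for 1.5 h with gradient-diluted compound or DMSO. Lysates were made at 12 hpi in RIPA buffer and run on 10% SDS-PAGE. Blots were probed with anti-EV-D68 VP1 and anti-tubulin antibodies, with HRP secondary and ECL detection.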
# enterovirus D68 [12] = assay: Antiviral activity against Enterovirus D68 infected in human RD cells assessed as inhibition of viral replication at 1 uM incubated for 1.5 hrs by crystal violet staining based plaque formation assay; type: functional, organism-based
# How it was run: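 Overnight RD monolayers received serially diluted virus stock plus compound for 1.5 h. Supernatant was removed and cells were overlaid with 2× DMEM containing 2% low-melting agarose. At 72 hpi cells were fixed with 4% paraformaldehyde for 4 h at room temperature and stained with 1% crystal violet to count plaques.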
# enterovirus D68 [13] = assay: Antiviral activity against Enterovirus D68 infected in human RD cells assessed as inhibition of VP1 expression level incubated for 12 hrs by Hoechst 33342 staining based immunofluorescence assay; type: functional, organism-based; settings: dose 0.1-10 µM, DDE = dose-dependent effect
# How it was run: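 RD cells were infected with EV-D68 at MOI 1 together with compound for 12 h. Cells were fixed in 4% formaldehyde for 30 min and permeabilized in 0.1% Triton X-100 for 30 min, then blocked with 5% bovine serum. Staining used rabbit anti-VP1 with an Alexa-546 secondary and 1 μM Hoechst33342 nuclear stain, imaged by fluorescence microscopy.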
# [14] = Tmax in Sprague-Dawley rat at 5 mg/kg, po measured upto 24 hrs by LC-MS/MS analysis; type: ADME, organism-based; settings: in vivo
# How it was run: (§3)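 Male SD rats (6–9 or 6–8 weeks old, n = 3 per route) received a single 1 mg/kg iv or 5 mg/kg po dose. The vehicle was 5% DMSO/5% Solutol HS-15/90% water or 5% DMSO/95% HP-β-CD in water. Jugular blood was drawn into heparin at 0.083 (iv only), 0.25, 0.5, 1, 2, 4, 6 and 24 h. Plasma was analysed by LC-MS/MS. Values are mean ± SD.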
# [15] = AUC(0 to t) in Sprague-Dawley rat at 1 mg/kg, iv measured upto 24 hrs by LC-MS/MS analysis; type: ADME, organism-based; set-up: dose 1 mg/kg, time < 24 hrs, route iv; settings: in vivo; how it was run: as §3
# [16] = Half life in Sprague-Dawley rat at 1 mg/kg, iv measured upto 24 hrs by LC-MS/MS analysis; type: ADME, organism-based; settings: in vivo; how it was run: as §3
# [17] = AUC (0 to infinity) in Sprague-Dawley rat at 1 mg/kg, iv measured upto 24 hrs by LC-MS/MS analysis; type: ADME, organism-based; set-up: dose 1 mg/kg, time < 24 hrs, route iv; settings: in vivo; how it was run: as §3
# [18] = Half life in Sprague-Dawley rat at 5 mg/kg, po measured upto 24 hrs by LC-MS/MS analysis; type: ADME, organism-based; settings: in vivo; how it was run: as §3
# [19] = AUC (0 to infinity) in Sprague-Dawley rat at 5 mg/kg, po measured upto 24 hrs by LC-MS/MS analysis; type: ADME, organism-based; set-up: time < 24 hrs, dose 5 mg/kg, route po; settings: in vivo; how it was run: as §3
# [20] = C0 in Sprague-Dawley rat at 1 mg/kg, iv measured upto 24 hrs by LC-MS/MS analysis; type: ADME, organism-based; settings: in vivo; how it was run: as §3
# [21] = Cmax in Sprague-Dawley rat at 5 mg/kg, po measured upto 24 hrs by LC-MS/MS analysis; type: ADME, organism-based; set-up: dose 5 mg/kg, time < 24 hrs, route po; settings: in vivo; how it was run: as §3
# [22] = AUC (0 to t) in Sprague-Dawley rat at 5 mg/kg, po measured upto 24 hrs by LC-MS/MS analysis; type: ADME, organism-based; set-up: dose 5 mg/kg, time < 24 hrs, route po; settings: in vivo; how it was run: as §3
# [23] = Oral bioavailability in Sprague-Dawley rat at 5 mg/kg measured upto 24 hrs by LC-MS/MS analysis; type: ADME, organism-based; settings: in vivo; how it was run: as §3
# enterovirus D68 [24] = assay: Antiviral activity against Enterovirus D68 infected in human RD cells assessed as inhibition of viral replication at 2 uM treated for 1 hr by qRT-PCR analysis; type: functional, organism-based
# How it was run: (§4)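 RD cells grown for 24 h were infected at 0 h with EV-D68 (MOI 0.01), and virus was washed off at 1 hpi. Compound at 2 μM or DMSO was added over set windows (0–1 h, after 1 hpi, or 0–14 h). Supernatants were collected at 14 hpi. Viral RNA copies were measured by qRT-PCR against a copy-number standard curve. Values are mean ± SD.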
# enterovirus D68 [25] = assay: Antiviral activity against Enterovirus D68 infected in human RD cells assessed as inhibition of viral replication at 2 uM treated for 14 hrs by qRT-PCR analysis; type: functional, organism-based; how it was run: as §4
# [26] = Metabolic stability in human liver microsomes assessed as half life at 1 uM incubated upto 60 mins in presence of NADPH by LC-MS/MS analysis; type: ADME, Microsome; settings: 1 h
# How it was run: (§5)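 Test compound at 1 μM final was incubated at 37 °C with 0.5 mg/mL liver microsomal protein and 1 mM NADPH, alongside a no-NADPH control. Samples were quenched at 0, 5, 15, 30 and 60 min into solution containing verapamil internal standard, then centrifuged and analysed by LC-MS/MS. t1/2 and intrinsic clearance were derived from the extent of metabolism.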
# enterovirus D68 [27] = assay: Antiviral activity against Enterovirus D68 infected in human RD cells assessed as increase in viral RNA release temperature at 10 ug/ml incubated for 15 mins by particle release thermal stability assay (reference value: 52 degree C); type: functional; settings: dose 10 µg/ml, 0.25 h
# [28] = Metabolic stability in Beagle dog liver microsomes assessed as half life at 1 uM incubated upto 60 mins in presence of NADPH by LC-MS/MS analysis; type: ADME, Canis lupus familiaris, Microsome; settings: 1 h; how it was run: as §5
# [29] = Metabolic stability in rat liver microsomes assessed as half life at 1 uM incubated upto 60 mins in presence of NADPH by LC-MS/MS analysis; type: ADME, Microsome; settings: 1 h; how it was run: as §5
# [30] = Enterovirus D, STL-2014-12, RD, 72 h
structure (smiles),measurement,setting,value
Cc1cc(CCCOc2c(C)cc(-c3noc(C(F)(F)F)n3)cc2C)on1 [PLECONARIL],EC50,enterovirus D68 [1],300 nM
same,Activity,enterovirus D68 [2],Active
same,EC50,enterovirus D68 [3]; [30],400 nM
same,selectivity ratio,[4],> 417
same,selectivity ratio,[5],> 156
same,EC50,enterovirus D68 [6],430 nM
same,selectivity ratio,[7],> 333
same,selectivity ratio,"[8]; RD cells, read-out: Ratio CC50/EC50",> 250
same,EC50,enterovirus D68 [9],640 nM
same,CC50,RD,> 200000 nM
same,EC50,enterovirus D68 [10],240 nM
CCc1nc(-c2cnc3ccc(-c4ccc(N)cc4)cc3c2)no1,Activity,enterovirus D68 [11],Dde
same,Activity,enterovirus D68 [12],Active
same,Activity,enterovirus D68 [13],Dde
CCc1nc(-c2cnc3ccc(-c4ccc(N)cc4)cc3c2)no1.Cl,EC50,enterovirus D68 [1],60 nM
same,Tmax,[14],0.417 h
same,AUCt,[15],157 ng·h/mL
same,t1/2,[16],0.309 h
same,EC50,enterovirus D68 [3]; rd,80 nM
same,selectivity ratio,[4],> 159
same,selectivity ratio,[5],> 159
same,AUC,[17],158 ng·h/mL
same,t1/2,[18],1.06 h
same,AUC,[19],53.8 ng·h/mL
same,C0,[20],1370 ng/mL
same,Cmax,[21],36.1 ng/mL
same,AUC,[22],49.5 ng·h/mL
same,selectivity ratio,[7],> 185
same,Ratio CC50/EC50,[8],> 139
same,EC50,enterovirus D68 [9],70 nM
same,F,[23],6.8%
same,EC50,enterovirus D68 [10],70 nM
Nc1ccc(-c2ccc3ncc(-c4noc(C(F)(F)F)n4)cc3c2)cc1 [listing 1 of 2 here],Activity,enterovirus D68 [2],Active
same,Activity,enterovirus D68 [11],Dde
same,Activity,enterovirus D68 [24],Active
same,Activity,enterovirus D68 [12],Active
same,Activity,enterovirus D68 [13],Dde
same,Activity,enterovirus D68 [25],Active
CCOC(=O)c1ccc(OCCC2CCN(c3ccc(C)nn3)CC2)cc1 [PIRODAVIR],EC50,enterovirus D68 [6],1610 nM
Cl.Nc1ccc(-c2ccc3ncc(-c4noc(C(F)(F)F)n4)cc3c2)cc1,EC50,enterovirus D68 [1],90 nM
same,EC50,enterovirus D68 [3]; rd,100 nM
same,selectivity ratio,[4],> 123
same,selectivity ratio,[5],> 123
same,selectivity ratio,[7],> 123
same,Ratio CC50/EC50,[8],> 111
same,EC50,enterovirus D68 [9],90 nM
same,EC50,enterovirus D68 [10],90 nM
Nc1ccc(-c2ccc3ncc(-c4noc(C(F)(F)F)n4)cc3c2)cc1 [listing 2 of 2 here],t1/2,[26],2.47 h
same,Tmax,[14],1 h
same,AUCt,[15],253 ng·h/mL
same,t1/2,[16],1.92 h
same,EC50,enterovirus D68 [3]; [30],50 nM
same,T,enterovirus D68 [27],55 °C
same,AUC,[17],268 ng·h/mL
same,t1/2,[18],1.21 h
same,AUC,[19],320 ng·h/mL
same,C0,[20],637 ng/mL
same,Cmax,[21],108 ng/mL
same,AUC,[22],307 ng·h/mL
same,Ratio CC50/EC50,[8],> 50
same,t1/2,[28],0.288 h
same,t1/2,[29],0.683 h
same,F,[23],23.9%
same,CC50,RD,> 2500 nM

# — ChEMBL document CHEMBL5214977, “Discovery and Optimization of Quinoline Analogues as Novel Potent Antivirals against Enterovirus D68” (J Med Chem, 2022)
